Assay results from ChEMBL document CHEMBL3632612, “Discovery of WQ-3810: Design, synthesis, and evaluation of 7-(3-alkylaminoazetidin-1-yl)fluoro-quinolones as orally active antibacterial agents” (Eur J Med Chem, 2015).
In brackets after ≈: the same amount, converted by molar mass.

Key:
Pseudomonas aeruginosa [1] = assay: Antibacterial activity against Pseudomonas aeruginosa IFO3445 assessed as growth inhibition at 128 to 0.002 mg/L incubated for 18 hrs at 37 degC by agar dilution method; format: functional; settings: IFO3445, 18 h
In short: (§1)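 Agar dilution on Mueller Hinton agar per Japanese Society of Chemotherapy standard method; about 10⁴ cfu inoculated onto plates holding two-fold dilution series; incubation 37°C, 18 h; MIC read as growth endpoint.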

Proteus mirabilis = assay: Antibacterial activity against Proteus mirabilis IFO3849 assessed as growth inhibition at 128 to 0.002 mg/L incubated for 18 hrs at 37 degC by agar dilution method; format: functional; settings: IFO3849, 18 h; in short: as §1
Citrobacter freundii = assay: Antibacterial activity against Citrobacter freundii IFO1268 assessed as growth inhibition at 128 to 0.002 mg/L incubated for 18 hrs at 37 degC by agar dilution method; format: functional; settings: IFO1268, 18 h; in short: as §1
DNA gyrase = DNA gyrase (Escherichia coli, UniProt P0AES4+P0AES6); assay: Inhibition of Escherichia coli DNA gyrase preincubated for 5 mins at 37 degC before addition of relaxed pBR322 as substrate by supercoiling assay; format: protein-complex assay
Serratia marcescens [2] = assay: Antibacterial activity against Serratia marcescens T-55 assessed as growth inhibition at 128 to 0.002 mg/L incubated for 18 hrs at 37 degC by agar dilution method; format: functional; settings: T-55, 18 h; in short: as §1
Pseudomonas aeruginosa [3] = assay: Antibacterial activity against Pseudomonas aeruginosa 15846 assessed as growth inhibition at 128 to 0.002 mg/L incubated for 18 hrs at 37 degC by agar dilution method; format: functional; settings: Pseudomonas aeruginosa, 15846, 18 h; in short: as §1
Klebsiella pneumoniae [4] = assay: Antibacterial activity against Klebsiella pneumoniae KC-1 assessed as growth inhibition at 128 to 0.002 mg/L incubated for 18 hrs at 37 degC by agar dilution method; format: functional; settings: KC-1, 18 h; in short: as §1
[5] = Drug excretion in Sprague-Dawley rat urine at 10 mg/kg, po after 24 hrs by HPLC; format: ADME, organism-based; settings: read-out: Drug excretion
In short: (§2)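 Six-week male Sprague-Dawley rats, fasted overnight; oral dose suspended in 0.5% methylcellulose, iv dose dissolved in 0.04 N NaOH. Urine from intact rats in metabolic cages, bile from bile duct-cannulated rats, 0–24 h. Bile alkaline-hydrolysed (1 N NaOH, 37°C, 1 h) to convert glucuronides; HPLC with UV 290 nm and internal standard; % of dose; mean ± S.D., three rats.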

Klebsiella pneumoniae [6] = assay: Antibacterial activity against Klebsiella pneumoniae DT-S assessed as growth inhibition at 128 to 0.002 mg/L incubated for 18 hrs at 37 degC by agar dilution method; format: functional; in short: as §1
[7] = Oral drug absorption in Sprague-Dawley rat at 10 mg/kg, po after 24 hrs by HPLC; format: ADME, organism-based; settings: in vivo
In short: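 Absorption rate computed as total urinary plus biliary excretion (% of dose, summed means) after oral dosing divided by total after iv dosing; excretion measured in fasted male Sprague-Dawley rats by HPLC over 24 h, bile glucuronides alkaline-hydrolysed.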

Proteus vulgaris = assay: Antibacterial activity against Proteus vulgaris IFO3167 assessed as growth inhibition at 128 to 0.002 mg/L incubated for 18 hrs at 37 degC by agar dilution method; format: functional; settings: IFO3167, 18 h; in short: as §1
[8] = Drug excretion in Sprague-Dawley rat at 10 mg/kg, po after 24 hrs by HPLC; format: ADME, organism-based; settings: in vivo, read-out: Drug excretion; in short: as §2
[9] = tested on: Acinetobacter calcoaceticus; assay: Antibacterial activity against Acinetobacter calcoaceticus Ac-54 assessed as growth inhibition at 128 to 0.002 mg/L incubated for 18 hrs at 37 degC by agar dilution method; format: functional; settings: Ac-54, 18 h; in short: as §1
Providencia rettgeri = assay: Antibacterial activity against Providencia rettgeri W1008 assessed as growth inhibition at 128 to 0.002 mg/L incubated for 18 hrs at 37 degC by agar dilution method; format: functional; settings: W1008, 18 h; in short: as §1
Escherichia coli [10] = assay: Antibacterial activity against Escherichia coli 177 assessed as growth inhibition at 128 to 0.002 mg/L incubated for 18 hrs at 37 degC by agar dilution method; format: functional; settings: Escherichia coli, 177, 18 h; in short: as §1
Escherichia coli [11] = assay: Antibacterial activity against Escherichia coli NIHJ assessed as growth inhibition at 128 to 0.002 mg/L incubated for 18 hrs at 37 degC by agar dilution method; format: functional; in short: as §1
Pseudomonas aeruginosa [12] = assay: Antibacterial activity against Pseudomonas aeruginosa E-2 assessed as growth inhibition at 128 to 0.002 mg/L incubated for 18 hrs at 37 degC by agar dilution method; format: functional; settings: E-2, 18 h; in short: as §1
[13] = Drug excretion in Sprague-Dawley rat bile assessed as unmetabolized form at 10 mg/kg, po after 24 hrs by HPLC; format: ADME, organism-based; settings: read-out: Drug excretion; in short: as §2
[14] = Passive permeability of the compound after 5 hrs at 25 degC by PAMPA assay; format: physicochemical; settings: read-out: Peff
In short: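 PAMPA: 10 µM compound in PBS with 5% MeOH in donor, PBS acceptor; 25°C, 5 h; both sides quantified by HPLC; Peff derived from donor/acceptor concentrations, volumes, 0.3 cm² filter area and 18,000 s; mean ± S.D., n=3.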

Enterobacter cloacae = assay: Antibacterial activity against Enterobacter cloacae IFO13535 assessed as growth inhibition at 128 to 0.002 mg/L incubated for 18 hrs at 37 degC by agar dilution method; format: functional; settings: IFO13535, 18 h; in short: as §1
Escherichia coli [15] = assay: Antibacterial activity against Escherichia coli KC-14 assessed as growth inhibition at 128 to 0.002 mg/L incubated for 18 hrs at 37 degC by agar dilution method; format: functional; settings: KC-14, 18 h; in short: as §1
Morganella morganii = assay: Antibacterial activity against Morganella morganii W1026 assessed as growth inhibition at 128 to 0.002 mg/L incubated for 18 hrs at 37 degC by agar dilution method; format: functional; settings: W1026, 18 h; in short: as §1
Salmonella typhimurium = assay: Antibacterial activity against Salmonella typhimurium IFO13245 assessed as growth inhibition at 128 to 0.002 mg/L incubated for 18 hrs at 37 degC by agar dilution method; format: functional, Salmonella enterica subsp. enterica serovar Typhimurium; settings: Salmonella enterica, IFO13245, 18 h; in short: as §1
Serratia marcescens [16] = assay: Antibacterial activity against Serratia marcescens IFO3736 assessed as growth inhibition at 128 to 0.002 mg/L incubated for 18 hrs at 37 degC by agar dilution method; format: functional; settings: IFO3736, 18 h; in short: as §1
[17] = Solubility of the compound in JP2 solution at pH 6.8 after 24 hrs at 25 degC by HPLC; format: physicochemical
In short: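 Excess solid shaken in JP2 (50 mM potassium dihydrogenphosphate, pH 6.8) at 25°C for 24 h to equilibrium, filtered 0.45 µm; filtrate concentration by reversed-phase UPLC, UV 290 nm; mean ± S.D., n=3.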

MIC (Pseudomonas aeruginosa [1])	MIC (Proteus mirabilis)	MIC (Citrobacter freundii)	IC50 (DNA gyrase)	MIC (Serratia marcescens [2])	MIC (Pseudomonas aeruginosa [3])	MIC (Klebsiella pneumoniae [4])	dose excreted at 24 h [5]	MIC (Klebsiella pneumoniae [6])	MIC (Proteus vulgaris)	MIC [9]	MIC (Providencia rettgeri)	MIC (Escherichia coli [10])	MIC (Escherichia coli [11])	MIC (Pseudomonas aeruginosa [12])	MIC (Enterobacter cloacae)	MIC (Escherichia coli [15])	MIC (Morganella morganii)	MIC (Salmonella typhimurium)	MIC (Serratia marcescens [16])	SMILES	further results
0.21 µg/mL (≈ 0.455 µM)	0.21 µg/mL (≈ 0.455 µM)	0.21 µg/mL (≈ 0.455 µM)	412 nM	0.21 µg/mL (≈ 0.455 µM)	0.21 µg/mL (≈ 0.455 µM)	0.21 µg/mL (≈ 0.455 µM)	17%	0.21 µg/mL (≈ 0.455 µM)	0.21 µg/mL (≈ 0.455 µM)	0.21 µg/mL (≈ 0.455 µM)	0.21 µg/mL (≈ 0.455 µM)	0.012 µg/mL (≈ 0.026 µM)	0.012 µg/mL (≈ 0.026 µM)	0.21 µg/mL (≈ 0.455 µM)	0.21 µg/mL (≈ 0.455 µM)	0.012 µg/mL (≈ 0.026 µM)	0.21 µg/mL (≈ 0.455 µM)	0.21 µg/mL (≈ 0.455 µM)	0.21 µg/mL (≈ 0.455 µM)	CCCNC1CN(c2c(F)cc3c(=O)c(C(=O)O)cn(-c4nc(N)c(F)cc4F)c3c2C)C1	Fa at 24 h [7]: > 90%; dose excreted at 24 h [8]: 91%; dose excreted at 24 h [13]: 74%; Papp at 5 h [14]: 1.1 ×10⁻⁶ cm/s; solubility at 24 h [17]: 41 µg/mL (≈ 88.9 µM)
0.17 µg/mL (≈ 0.368 µM)	0.17 µg/mL (≈ 0.368 µM)	0.17 µg/mL (≈ 0.368 µM)	433 nM	0.17 µg/mL (≈ 0.368 µM)	0.17 µg/mL (≈ 0.368 µM)	0.17 µg/mL (≈ 0.368 µM)	24%	0.17 µg/mL (≈ 0.368 µM)	0.17 µg/mL (≈ 0.368 µM)	0.17 µg/mL (≈ 0.368 µM)	0.17 µg/mL (≈ 0.368 µM)	0.01 µg/mL (≈ 0.0217 µM)	0.01 µg/mL (≈ 0.0217 µM)	0.17 µg/mL (≈ 0.368 µM)	0.17 µg/mL (≈ 0.368 µM)	0.01 µg/mL (≈ 0.0217 µM)	0.17 µg/mL (≈ 0.368 µM)	0.17 µg/mL (≈ 0.368 µM)	0.17 µg/mL (≈ 0.368 µM)	Cc1c(N2CC(NC(C)C)C2)c(F)cc2c(=O)c(C(=O)O)cn(-c3nc(N)c(F)cc3F)c12	Fa at 24 h [7]: > 90%; dose excreted at 24 h [8]: 92%; dose excreted at 24 h [13]: 68%; Papp at 5 h [14]: 1.2 ×10⁻⁶ cm/s; solubility at 24 h [17]: 41 µg/mL (≈ 88.9 µM)
0.57 µg/mL (≈ 1.2 µM)	0.57 µg/mL (≈ 1.2 µM)	0.57 µg/mL (≈ 1.2 µM)	694 nM	0.57 µg/mL (≈ 1.2 µM)	0.57 µg/mL (≈ 1.2 µM)	0.57 µg/mL (≈ 1.2 µM)		0.57 µg/mL (≈ 1.2 µM)	0.57 µg/mL (≈ 1.2 µM)	0.57 µg/mL (≈ 1.2 µM)	0.57 µg/mL (≈ 1.2 µM)	0.038 µg/mL (≈ 0.0799 µM)	0.038 µg/mL (≈ 0.0799 µM)	0.57 µg/mL (≈ 1.2 µM)	0.57 µg/mL (≈ 1.2 µM)	0.038 µg/mL (≈ 0.0799 µM)	0.57 µg/mL (≈ 1.2 µM)	0.57 µg/mL (≈ 1.2 µM)	0.57 µg/mL (≈ 1.2 µM)	Cc1c(N2CC(NC(C)(C)C)C2)c(F)cc2c(=O)c(C(=O)O)cn(-c3nc(N)c(F)cc3F)c12	

SMILES	MIC (Pseudomonas aeruginosa [1])	MIC (Proteus mirabilis)	MIC (Citrobacter freundii)	IC50 (DNA gyrase)	MIC (Serratia marcescens [2])	MIC (Pseudomonas aeruginosa [3])	MIC (Klebsiella pneumoniae [4])	dose excreted at 24 h [5]	MIC (Klebsiella pneumoniae [6])	MIC (Proteus vulgaris)	MIC [9]	MIC (Providencia rettgeri)	MIC (Escherichia coli [10])	MIC (Escherichia coli [11])	MIC (Pseudomonas aeruginosa [12])	MIC (Enterobacter cloacae)	MIC (Escherichia coli [15])	MIC (Morganella morganii)	MIC (Salmonella typhimurium)	MIC (Serratia marcescens [16])	further results
C[C@H]1COc2c(N3CCN(C)CC3)c(F)cc3c(=O)c(C(=O)O)cn1c23.C[C@H]1COc2c(N3CCN(C)CC3)c(F)cc3c(=O)c(C(=O)O)cn1c23.O [LEVOFLOXACIN]		0.12 µg/mL	0.12 µg/mL		0.12 µg/mL		0.12 µg/mL		0.12 µg/mL	0.12 µg/mL	0.12 µg/mL	0.12 µg/mL	0.019 µg/mL	0.019 µg/mL		0.12 µg/mL	0.019 µg/mL	0.12 µg/mL	0.12 µg/mL	0.12 µg/mL	
